Experimental data taken from ChEMBL document CHEMBL5257027 (Eur J Med Chem, 2016).

Key:
[1] = target: Tyrosine-protein kinase ABL1 (Homo sapiens) (UniProt P00519); test: Inhibition of ABL (unknown origin) at 10 uM using […] as substrate incubated for 40 mins in presence of [gamma33P]ATP by scintillation counting based hotspot kinase assay relative to control
[2] = tested on: PC-3; test: Cytotoxicity against human PC-3 cells; type: functional
Method in brief: (§1)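 Run in the US NCI 58-cell-line screen covering nine cancer types (leukemia, NSCLC, colon, CNS, melanoma, ovarian, renal, prostate, breast). Five-dose mode gave GI50, TGI and LC50 values for each cell line. In the single-dose pre-screen, % inhibition was taken as 100 minus growth percentage.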

[3] = tested on: Panel leukemia (Carcinoma cell lines); test: Antiproliferative activity against human Panel leukemia (5 Carcinoma cell lines) assessed as reduction in mean cell growth; type: functional
Method in brief: (§2)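 NCI five-dose testing across the 58-line panel gives GI50, TGI and LC50 for each line. Subpanel lines report mean GI50 for each of the nine cancer types.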

[4] = tested on: K562; test: Antiproliferative activity against human K562 cells assessed as reduction in cell growth; type: functional; method in brief: as §2
[5] = target: Serine/threonine-protein kinase B-raf (Homo sapiens) (UniProt P15056); test: Inhibition of B-RAF (unknown origin) at 10 uM using […] as substrate incubated for 40 mins in presence of [gamma33P]ATP by scintillation counting based hotspot kinase assay relative to control
Sequence of Serine/threonine-protein kinase B-raf (Homo sapiens) (P15056 whole entry): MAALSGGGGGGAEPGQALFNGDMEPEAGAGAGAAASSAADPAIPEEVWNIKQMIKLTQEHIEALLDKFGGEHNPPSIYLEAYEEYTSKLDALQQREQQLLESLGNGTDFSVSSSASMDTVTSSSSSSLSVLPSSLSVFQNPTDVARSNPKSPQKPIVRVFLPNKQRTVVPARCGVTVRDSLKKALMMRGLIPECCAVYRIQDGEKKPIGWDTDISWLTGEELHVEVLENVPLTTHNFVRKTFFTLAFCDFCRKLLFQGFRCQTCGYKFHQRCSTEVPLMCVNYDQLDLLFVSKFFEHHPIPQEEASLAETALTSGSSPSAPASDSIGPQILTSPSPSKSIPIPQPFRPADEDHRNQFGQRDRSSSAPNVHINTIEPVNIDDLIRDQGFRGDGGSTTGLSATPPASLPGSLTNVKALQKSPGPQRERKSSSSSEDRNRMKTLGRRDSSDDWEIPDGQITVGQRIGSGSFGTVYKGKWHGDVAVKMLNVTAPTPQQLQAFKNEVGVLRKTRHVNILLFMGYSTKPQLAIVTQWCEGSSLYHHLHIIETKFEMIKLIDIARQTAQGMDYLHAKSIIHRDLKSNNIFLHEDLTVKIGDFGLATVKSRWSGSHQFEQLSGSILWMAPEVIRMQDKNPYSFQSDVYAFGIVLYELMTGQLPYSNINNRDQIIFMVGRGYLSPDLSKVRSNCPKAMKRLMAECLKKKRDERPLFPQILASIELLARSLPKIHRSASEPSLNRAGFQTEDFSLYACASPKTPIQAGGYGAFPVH

[6] = tested on: HCT-15; test: Antiproliferative activity against human HCT-15 cells assessed as reduction in cell growth; type: functional; method in brief: as §2
[7] = tested on: Serine/threonine-protein kinase B-raf (Homo sapiens), P15056 [V600E]; test: Inhibition of B-RAF V600E mutant (unknown origin) at 10 uM using […] as substrate incubated for 40 mins in presence of [gamma33P]ATP by scintillation counting based hotspot kinase assay relative to control
Sequence of Serine/threonine-protein kinase B-raf (Homo sapiens), P15056 [V600E] (P15056 whole entry V600E): as the sequence (P15056 whole entry) above, with V600E counted along it

[8] = Antiproliferative activity against human Panel NCI-58 (58 Carcinoma cell lines) assessed as reduction in mean cell growth at 10 uM; type: functional; set-up: scale not given: the % may be the effect or the level left
Method in brief: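 NCI 58-cell-line screen covering leukemia, NSCLC, colon, CNS, melanoma, ovarian, renal, prostate and breast lines. Compounds given once at […] (micromolar per the line). Percent inhibition taken as 100 minus growth percent. Panel line reports the mean over all 58 lines.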

[9] = target: Mitogen-activated protein kinase 14 (Homo sapiens) (UniProt Q16539); test: Inhibition of MAPK14 (p38 alpha) (unknown origin) at 10 uM using […] as substrate incubated for 40 mins in presence of [gamma33P]ATP by scintillation counting based hotspot kinase assay relative to control
Sequence of Mitogen-activated protein kinase 14 (Homo sapiens) (Q16539 whole entry): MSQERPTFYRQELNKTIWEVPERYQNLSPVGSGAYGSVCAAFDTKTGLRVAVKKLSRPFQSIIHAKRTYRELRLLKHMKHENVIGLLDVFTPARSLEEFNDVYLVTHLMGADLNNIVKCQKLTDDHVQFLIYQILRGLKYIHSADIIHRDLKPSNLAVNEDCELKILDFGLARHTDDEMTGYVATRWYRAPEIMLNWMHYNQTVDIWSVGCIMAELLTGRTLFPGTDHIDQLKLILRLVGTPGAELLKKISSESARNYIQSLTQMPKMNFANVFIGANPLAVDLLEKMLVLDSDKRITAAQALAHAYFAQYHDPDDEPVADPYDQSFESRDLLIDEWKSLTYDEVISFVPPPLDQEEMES

[10] = tested on: Panel ovarian (Carcinoma cell lines); test: Antiproliferative activity against human Panel ovarian (7 Carcinoma cell lines) assessed as reduction in mean cell growth; type: functional; method in brief: as §2
[11] = tested on: MDA-MB-468; test: Cytotoxicity against human MDA-MB-468 cells; type: functional; conditions: read-out: LC50 (the source's name); method in brief: as §1
[12] = tested on: Panel prostate (Carcinoma cell lines); test: Antiproliferative activity against human Panel prostate (2 Carcinoma cell lines) assessed as reduction in mean cell growth; type: functional; method in brief: as §2
[13] = target: Epidermal growth factor receptor (Homo sapiens) (UniProt P00533); test: Inhibition of EGFR (unknown origin) at 10 uM using […] as substrate incubated for 40 mins in presence of [gamma33P]ATP by scintillation counting based hotspot kinase assay relative to control
Sequence of Epidermal growth factor receptor (Homo sapiens) (P00533 whole entry): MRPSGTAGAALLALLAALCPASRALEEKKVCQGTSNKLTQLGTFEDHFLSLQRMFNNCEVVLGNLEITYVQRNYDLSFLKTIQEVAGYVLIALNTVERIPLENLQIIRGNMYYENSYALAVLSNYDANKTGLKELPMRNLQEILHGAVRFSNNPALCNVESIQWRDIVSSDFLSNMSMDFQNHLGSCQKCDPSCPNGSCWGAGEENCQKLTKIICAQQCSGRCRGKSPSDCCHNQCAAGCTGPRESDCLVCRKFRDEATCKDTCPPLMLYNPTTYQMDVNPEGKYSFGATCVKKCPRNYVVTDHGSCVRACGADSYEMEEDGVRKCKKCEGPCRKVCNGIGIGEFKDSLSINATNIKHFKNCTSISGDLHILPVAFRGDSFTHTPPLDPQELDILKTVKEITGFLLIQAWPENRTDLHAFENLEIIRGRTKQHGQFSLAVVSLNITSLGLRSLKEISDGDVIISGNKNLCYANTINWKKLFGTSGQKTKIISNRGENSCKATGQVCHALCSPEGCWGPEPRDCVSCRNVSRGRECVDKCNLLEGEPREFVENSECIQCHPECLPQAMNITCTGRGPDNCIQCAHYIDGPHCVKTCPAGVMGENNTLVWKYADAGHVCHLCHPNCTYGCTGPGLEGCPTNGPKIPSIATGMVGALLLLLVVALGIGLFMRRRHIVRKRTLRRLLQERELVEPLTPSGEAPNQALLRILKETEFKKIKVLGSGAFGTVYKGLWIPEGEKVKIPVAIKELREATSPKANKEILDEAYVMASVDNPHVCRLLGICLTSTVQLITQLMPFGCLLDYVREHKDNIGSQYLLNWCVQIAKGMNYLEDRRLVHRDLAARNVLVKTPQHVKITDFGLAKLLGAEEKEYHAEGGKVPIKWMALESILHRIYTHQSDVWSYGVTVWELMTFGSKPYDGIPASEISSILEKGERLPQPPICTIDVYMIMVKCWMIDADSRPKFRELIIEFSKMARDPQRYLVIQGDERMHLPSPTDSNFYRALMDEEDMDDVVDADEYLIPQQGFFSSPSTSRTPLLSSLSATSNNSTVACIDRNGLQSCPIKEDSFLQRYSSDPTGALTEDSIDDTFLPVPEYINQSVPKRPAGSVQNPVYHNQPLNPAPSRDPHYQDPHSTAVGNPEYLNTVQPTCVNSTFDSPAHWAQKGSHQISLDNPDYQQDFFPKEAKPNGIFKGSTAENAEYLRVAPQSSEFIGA

[14] = target: RAF proto-oncogene serine/threonine-protein kinase (Homo sapiens, UniProt P04049); test: Inhibition of RAF1 (unknown origin) at 10 uM using […] as substrate incubated for 40 mins in presence of [gamma33P]ATP by scintillation counting based hotspot kinase assay relative to control
Sequence of RAF proto-oncogene serine/threonine-protein kinase (P04049 whole entry): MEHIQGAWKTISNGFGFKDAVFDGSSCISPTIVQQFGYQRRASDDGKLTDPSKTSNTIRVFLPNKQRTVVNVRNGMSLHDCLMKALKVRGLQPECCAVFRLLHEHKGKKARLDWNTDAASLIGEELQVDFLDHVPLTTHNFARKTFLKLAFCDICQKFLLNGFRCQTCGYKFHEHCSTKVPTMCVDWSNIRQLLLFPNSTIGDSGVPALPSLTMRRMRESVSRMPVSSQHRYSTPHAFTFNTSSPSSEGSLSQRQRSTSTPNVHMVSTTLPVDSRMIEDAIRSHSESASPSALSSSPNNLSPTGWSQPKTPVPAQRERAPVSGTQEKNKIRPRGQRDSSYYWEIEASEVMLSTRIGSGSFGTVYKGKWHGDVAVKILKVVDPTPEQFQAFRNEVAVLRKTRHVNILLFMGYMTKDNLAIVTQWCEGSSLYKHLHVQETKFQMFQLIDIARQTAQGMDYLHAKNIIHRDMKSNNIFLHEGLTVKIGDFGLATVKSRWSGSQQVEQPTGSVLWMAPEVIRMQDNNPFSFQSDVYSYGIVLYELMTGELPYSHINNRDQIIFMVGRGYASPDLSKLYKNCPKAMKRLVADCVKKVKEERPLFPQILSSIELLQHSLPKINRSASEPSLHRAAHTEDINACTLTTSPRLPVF

[15] = tested on: MDA-MB-468; test: Antiproliferative activity against human MDA-MB-468 cells assessed as reduction in cell growth; type: functional; method in brief: as §2
[16] = tested on: COLO 205; test: Antiproliferative activity against human COLO 205 cells assessed as reduction in cell growth; type: functional; method in brief: as §2
[17] = tested on: PC-3; test: Antiproliferative activity against human PC-3 cells assessed as reduction in cell growth; type: functional; method in brief: as §2
[18] = tested on: HOP-92; test: Cytotoxicity against human HOP-92 cells; type: functional; method in brief: as §1
[19] = tested on: RXF 393; test: Cytotoxicity against human RXF 393 cells; type: functional; method in brief: as §1
[20] = tested on: COLO 205; test: Antiproliferative activity against human COLO 205 cells assessed as total growth inhibition; type: functional; method in brief: as §2
[21] = tested on: Panel melanoma (Carcinoma cell lines); test: Antiproliferative activity against human Panel melanoma (9 Carcinoma cell lines) assessed as reduction in mean cell growth; type: functional; method in brief: as §2
[22] = species: Homo sapiens; test: Inhibition of ABL […] mutant (unknown origin) at 10 uM using […] as substrate incubated for 40 mins in presence of [gamma33P]ATP by scintillation counting based hotspot kinase assay relative to control
[23] = tested on: SNB-75; test: Antiproliferative activity against human SNB-75 cells assessed as total growth inhibition; type: functional; method in brief: as §2
[24] = tested on: L132; test: Cytotoxicity against human L132 cells assessed as reduction in cell growth at 31.3 to 100 uM relative to control; type: toxicity, cell-based; set-up: scale not given: the % may be the effect or the level left; conditions: l132, 100 µM, dose 31.3-100 µM
[25] = tested on: NCI/ADR-RES; test: Antiproliferative activity against human NCI/ADR-RES cells assessed as reduction in cell growth; type: functional; method in brief: as §2
[26] = tested on: NCI/ADR-RES; test: Cytotoxicity against human NCI/ADR-RES cells; type: functional; method in brief: as §1
[27] = tested on: PC-3; test: Antiproliferative activity against human PC-3 cells assessed as total growth inhibition; type: functional; method in brief: as §2
[28] = tested on: SNB-75; test: Cytotoxicity against human SNB-75 cells; type: functional; conditions: read-out: LC50 (the source's name); method in brief: as §1
[29] = tested on: HCT-15; test: Antiproliferative activity against human HCT-15 cells assessed as total growth inhibition; type: functional; method in brief: as §2
[30] = tested on: K562; test: Cytotoxicity against human k562 cells; type: functional; conditions: read-out: LC50 (the source's name); method in brief: as §1
[31] = tested on: Panel breast (Carcinoma cell lines); test: Antiproliferative activity against human Panel breast (6 Carcinoma cell lines) assessed as reduction in mean cell growth; type: functional; method in brief: as §2
[32] = tested on: Panel colon (Carcinoma cell lines); test: Antiproliferative activity against human Panel colon (7 Carcinoma cell lines) assessed as reduction in mean cell growth; type: functional; method in brief: as §2
[33] = tested on: HCT-15; test: Cytotoxicity against human HCT-15 cells; type: functional; conditions: read-out: LC50 (the source's name); method in brief: as §1
[34] = tested on: MDA-MB-468; test: Antiproliferative activity against human MDA-MB-468 cells assessed as total growth inhibition; type: functional; method in brief: as §2
[35] = tested on: RXF 393; test: Antiproliferative activity against human RXF 393 cells assessed as reduction in cell growth; type: functional; method in brief: as §2
[36] = tested on: HOP-92; test: Antiproliferative activity against human HOP-92 cells assessed as total growth inhibition; type: functional; method in brief: as §2
[37] = tested on: SK-MEL-5; test: Antiproliferative activity against human SK-MEL-5 cells assessed as reduction in cell growth; type: functional; method in brief: as §2
[38] = tested on: SNB-75; test: Antiproliferative activity against human SNB-75 cells assessed as reduction in cell growth; type: functional; method in brief: as §2
[39] = tested on: COLO 205; test: Cytotoxicity against human COLO 205 cells; type: functional; method in brief: as §1
[40] = tested on: K562; test: Antiproliferative activity against human K562 cells assessed as total growth inhibition; type: functional; method in brief: as §2
[41] = tested on: SK-MEL-5; test: Cytotoxicity against human SK-MEL-5 cells; type: functional; method in brief: as §1
[42] = tested on: SK-MEL-5; test: Antiproliferative activity against human SK-MEL-5 cells assessed as total growth inhibition; type: functional; method in brief: as §2
[43] = Antiproliferative activity against human Panel non-small cell lung cancer (8 Carcinoma cell lines) assessed as reduction in mean cell growth; type: functional; conditions: Non-small cell lung cancer cell line; method in brief: as §2
[44] = tested on: Panel CNS (Carcinoma cell lines); test: Antiproliferative activity against human Panel CNS (6 Carcinoma cell lines) assessed as reduction in mean cell growth; type: functional; method in brief: as §2
[45] = tested on: HOP-92; test: Antiproliferative activity against human HOP-92 cells assessed as reduction in cell growth; type: functional; method in brief: as §2
[46] = tested on: RXF 393; test: Antiproliferative activity against human RXF 393 cells assessed as total growth inhibition; type: functional; method in brief: as §2
[47] = tested on: Panel renal (Carcinoma cell lines); test: Antiproliferative activity against human Panel renal (8 Carcinoma cell lines) assessed as reduction in mean cell growth; type: functional; method in brief: as §2
[48] = tested on: NCI/ADR-RES; test: Antiproliferative activity against human NCI/ADR-RES cells assessed as total growth inhibition; type: functional; method in brief: as §2

Sequence of Tyrosine-protein kinase ABL1 (Homo sapiens) (P00519 whole entry): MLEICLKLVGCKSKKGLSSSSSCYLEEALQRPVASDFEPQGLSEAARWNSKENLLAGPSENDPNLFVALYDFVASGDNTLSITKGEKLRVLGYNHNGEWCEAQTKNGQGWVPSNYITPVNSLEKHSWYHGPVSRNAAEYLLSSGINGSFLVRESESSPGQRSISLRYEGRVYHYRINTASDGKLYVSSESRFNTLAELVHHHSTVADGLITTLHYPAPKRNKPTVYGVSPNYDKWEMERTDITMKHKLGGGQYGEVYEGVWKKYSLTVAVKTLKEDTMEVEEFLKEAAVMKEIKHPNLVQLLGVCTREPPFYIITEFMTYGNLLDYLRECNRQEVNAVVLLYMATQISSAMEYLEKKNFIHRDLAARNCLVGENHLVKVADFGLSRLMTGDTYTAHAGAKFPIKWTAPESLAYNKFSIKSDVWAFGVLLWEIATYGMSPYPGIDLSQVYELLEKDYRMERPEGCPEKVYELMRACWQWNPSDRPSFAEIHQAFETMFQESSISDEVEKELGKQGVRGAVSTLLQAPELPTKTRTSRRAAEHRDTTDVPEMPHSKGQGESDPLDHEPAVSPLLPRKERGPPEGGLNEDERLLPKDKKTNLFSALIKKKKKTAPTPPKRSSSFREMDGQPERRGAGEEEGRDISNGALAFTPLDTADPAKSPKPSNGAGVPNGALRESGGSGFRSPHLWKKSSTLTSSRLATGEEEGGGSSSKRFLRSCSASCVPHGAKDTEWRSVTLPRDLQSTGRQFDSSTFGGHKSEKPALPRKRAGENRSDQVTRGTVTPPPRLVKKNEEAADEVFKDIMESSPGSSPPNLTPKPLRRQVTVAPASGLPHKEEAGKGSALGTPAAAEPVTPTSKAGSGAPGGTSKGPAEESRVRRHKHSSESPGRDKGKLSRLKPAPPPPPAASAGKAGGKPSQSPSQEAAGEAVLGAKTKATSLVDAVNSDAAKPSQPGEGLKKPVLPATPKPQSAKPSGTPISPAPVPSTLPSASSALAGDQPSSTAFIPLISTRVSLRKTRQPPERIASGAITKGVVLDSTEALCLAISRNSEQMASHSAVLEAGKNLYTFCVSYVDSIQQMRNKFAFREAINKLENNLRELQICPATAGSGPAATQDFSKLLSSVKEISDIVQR

In the case of `O=C(NCCCNc1cc(-c2cn(-c3ccccc3)nc2-c2cccc(O)c2)ccn1)c1ccc(F)cc1`, the inhibition [1] is reported as 16.1%, the LC50 [2] is reported as 44.3 µM and the GI50 [3] is reported as 1980 nM. The GI50 [4] was 1930 nM, the inhibition [5] was 22.5% and the GI50 [6] was 1770 nM. For the same compound, the inhibition [7] was 40.1%, the Activity [8] was greater than 80% and the inhibition [9] was 66.6%. The GI50 [10] was 3.46 µM, the CC50 [11] was 6.92 µM and the GI50 [12] was 3.72 µM. For the same compound, the inhibition [13] was 15.7%, the inhibition [14] was 36.4% and the GI50 [15] was 1590 nM. It also gave a GI50 [16] of 1600 nM, a GI50 [17] of 2810 nM and an LC50 [18] of 7.38 µM. For the same compound, the LC50 [19] was 5.99 µM, the TGI [20] was 3.78 µM and the GI50 [21] was 1910 nM. It also gave an inhibition [22] of 14.6%, a TGI [23] of 12.5 µM and an Activity [24] of 50%. The GI50 [25] was 2200 nM, the LC50 [26] was 29.7 µM and the TGI [27] was 5.24 µM. It also gave a CC50 [28] of 74 µM, a TGI [29] of 3.71 µM and a CC50 [30] of 100 µM. For the same compound, the GI50 [31] was 1890 nM, the GI50 [32] was 2160 nM and the CC50 [33] was 8.09 µM. For the same compound, the TGI [34] was 3.43 µM, the GI50 [35] was 1630 nM and the TGI [36] was 3.28 µM. For the same compound, the GI50 [37] was 1610 nM, the GI50 [38] was 5.19 µM and the LC50 (lethal concentration 50%) [39] was 7.6 µM. The TGI [40] was 4.83 µM, the LC50 [41] was 5.72 µM and the TGI [42] was 3.15 µM. The GI50 [43] was 3120 nM, the GI50 [44] was 3290 nM and the GI50 [45] was 2130 nM. It also gave a TGI [46] of 3.03 µM, a GI50 [47] of 2840 nM and a TGI [48] of 5.82 µM.

Work on `CNC(=O)c1cc(Oc2ccc(NC(=O)Nc3ccc(Cl)c(C(F)(F)F)c3)cc2)ccn1` [SORAFENIB] yielded a GI50 [3] of 2430 nM, a GI50 [4] of 3160 nM and a GI50 [10] of 2.88 µM. The CC50 [11] was 50.1 µM, the GI50 [12] was 2.58 µM and the GI50 [15] was 1990 nM. The GI50 [16] was 1990 nM, the GI50 [17] was 1990 nM and the TGI [20] was 5.01 µM. For the same compound, the GI50 [21] was 1870 nM, the CC50 [28] was 7.94 µM and the TGI [29] was 10 µM. It also gave a CC50 [30] of 100 µM, a GI50 [31] of 2170 nM and a GI50 [32] of 2190 nM. For the same compound, the CC50 [33] was 50.1 µM, the GI50 [35] was 2510 nM and the GI50 [38] was 3.16 µM. For the same compound, the TGI [40] was 100 µM, the GI50 [43] was 2250 nM and the GI50 [44] was 2330 nM. The TGI [46] was 10 µM, the GI50 [47] was 2940 nM and the TGI [48] was 15.8 µM.
